The target in assay [1] is T1, TnIYD (Thermotoga neapolitana, UniProt B9K712).
T1 sequence (B9K712 1-186): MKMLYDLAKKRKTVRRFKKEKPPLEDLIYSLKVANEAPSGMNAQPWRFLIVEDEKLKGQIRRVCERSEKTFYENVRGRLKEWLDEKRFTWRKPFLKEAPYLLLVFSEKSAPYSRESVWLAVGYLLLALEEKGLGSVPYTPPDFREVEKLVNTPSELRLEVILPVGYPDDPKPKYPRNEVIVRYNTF
Kind of assay: Active site ligand binding by quenching of FMNox fluorescence, wild-type TnIYD.

The target in assay [2] is T2, TnIYD Y112A (Thermotoga neapolitana, UniProt B9K712, Y112A).
T2 sequence (B9K712 1-186 Y112A): T1 sequence (B9K712 1-186) with Y112A
Description: Active site ligand binding by quenching of FMNox fluorescence, Y112A variant. The essentials: (§1)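 C-terminal His6-tagged T. neapolitana IYD variants, made by mutagenesis, were expressed in E. coli Rosetta2 and purified on Ni-NTA. They were incubated with ~300 μM FMN and quantified by bound-FMN A450. Excitation was 450 nm and emission 516–526 nm. Dilution-corrected F/F0 versus ligand was fit to a two-state binding isotherm.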

Assay [3] addresses T3, TnIYD M41A (Thermotoga neapolitana, UniProt B9K712, M41A).
T3 sequence (B9K712 1-186 M41A): T1 sequence (B9K712 1-186) with M41A
Description: Active site ligand binding by quenching of FMNox fluorescence, M41A variant. A digest of the protocol:
as §1

Assay [4] deals with T4, TnIYD M41A/Y112A (Thermotoga neapolitana, UniProt B9K712, M41A/Y112A).
T4 sequence (B9K712 1-186 M41A/Y112A): T1 sequence (B9K712 1-186) with M41A, Y112A
It is filed as binding. A digest of the protocol:
as §1

The target in assay [5] is T5, TnIYD M41K (Thermotoga neapolitana, UniProt B9K712, M41K).
T5 sequence (B9K712 1-186 M41K): T1 sequence (B9K712 1-186) with M41K
Kind of assay: Active site ligand binding by quenching of FMNox fluorescence, M41K variant. A digest of the protocol: as §1

Assay [6] deals with T6, TnIYD M41F (Thermotoga neapolitana, UniProt B9K712, M41F).
T6 sequence (B9K712 1-186 M41F): T1 sequence (B9K712 1-186) with M41F
Description: Active site ligand binding by quenching of FMNox fluorescence, M41F variant. A digest of the protocol: as §1

The target of assay [7] is T7, TnIYD Y112A/W82A/F88A (Thermotoga neapolitana, UniProt B9K712, F88A/W82A/Y112A).
T7 sequence (B9K712 1-186 W82A/F88A/Y112A): T1 sequence (B9K712 1-186) with W82A, F88A, Y112A
Format: binding. The essentials:
as §1

Assay [8] concerns IYD from mesophiles. The note with it: cited from earlier work.
Assay [9] addresses T1, TnIYD. Kind of assay: Catalytic dehalogenation, steady-state kinetics. It is filed as biochemical. As to conditions: for Km / kcat: substrate of TnIYD.

Each structure is given as a SMILES string. Residue numbers refer to the chain shown, from its start.

In the case of `N[C@@H](Cc1ccc(O)cc1)C(=O)O` [Tyr, tyrosine], the Kd (as a rule, the equilibrium constant for the complex coming apart) in assay [1] is 0.45 ± 0.07 µM; in assay [2], 0.9 ± 0.1 µM; in assay [3], 1.6 ± 0.2 µM; in [4] it was 0.95 ± 0.09 µM; in assay [5], 7.4 ± 0.2 µM; in assay [6], 0.09 ± 0.06 µM. The Kd in assay [7] worked out at 1200 ± 20 µM. Further, the “weakening of affinity by M41A substitution relative to wt TnIYD” value in [3] (25 °C) worked out at 3.6 fold. Besides, the “decrease of affinity by M41A/Y112A variant relative to wt TnIYD” value in assay [4] (25 °C) worked out at 2 fold. The “decrease of affinity by M41K variant relative to wt TnIYD” value in assay [5] (25 °C) is 16 fold. For the same molecule, in assay [6] (25 °C), the “enhancement of binding by M41F variant relative to wt TnIYD” value was 5 fold. Further, the “weakening of binding by W82A/F88A/Y112A triple mutant relative to wt TnIYD” value in assay [7] (25 °C) is reported as “more than 2600 fold”. Moreover, the “affinity of Tyr to IYD from mesophiles” value in assay [8] is listed as “too weak to measure”.

Consider `Oc1ccccc1I` [2-IP, 2-iodophenol], for which binding in assay [1] was put at a Kd of 31 ± 1 µM. Besides, in assay [9] (25 °C), the “difference in Km values for I-Tyr and 2-IP” value is reported as 19,000 fold; the “difference of kcat relative to the kcat value of I-Tyr” value turned out to be 2 fold; the “efficiency (kcat/Km) relative to that for iodotyrosine” value was “less than 0.01%”; the Km (usually the concentration of substrate that gives half-maximal velocity) came out at 4.2 mM. The kcat (as a rule, the number of substrate molecules converted per active site and unit of time at saturation) in [9] (25 °C) is 0.014 ± 0.001 s⁻¹. In assay [9] (60 °C vs 25 °C), the “increase of kcat at 60 °C relative to 25 °C” value is “less than 8 fold”. In addition, in assay [9] (60 °C), the Km came out at 6.6 mM and the kcat is 0.108 ± 0.005 s⁻¹. Moreover, the “kcat/Km smaller than that for I-Tyr” value in assay [9] (at both temperatures (25 °C and 60 °C)) was “more than 10,000 fold”.

Values taken from article PMC8668982 (The Journal of Biological Chemistry, 2021).
